Eight compounds from ChEMBL document CHEMBL4765234 (J Med Chem, 2016) can be followed below.

In brackets after ≈: the same amount, converted by molar mass. Activity calls are given as the source filed them. No cut-off for these calls is given here.

Series [1] addresses T1, Peroxisome proliferator-activated receptor alpha (Homo sapiens) (UniProt Q07869).
T1 sequence (whole entry): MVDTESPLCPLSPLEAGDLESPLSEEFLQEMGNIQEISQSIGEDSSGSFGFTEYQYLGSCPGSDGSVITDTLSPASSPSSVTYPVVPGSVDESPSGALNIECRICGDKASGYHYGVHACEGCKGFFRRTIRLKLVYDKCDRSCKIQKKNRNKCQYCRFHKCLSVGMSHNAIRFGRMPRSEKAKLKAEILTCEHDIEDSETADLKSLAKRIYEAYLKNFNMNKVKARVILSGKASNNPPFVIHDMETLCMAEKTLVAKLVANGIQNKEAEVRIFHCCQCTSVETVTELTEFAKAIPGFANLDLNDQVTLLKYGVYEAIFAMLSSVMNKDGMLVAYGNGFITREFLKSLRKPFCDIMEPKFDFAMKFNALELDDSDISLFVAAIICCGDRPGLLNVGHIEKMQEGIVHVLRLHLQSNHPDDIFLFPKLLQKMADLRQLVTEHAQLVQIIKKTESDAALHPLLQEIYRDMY
Kind of series: Displacement of [3H]-[…] from PPARalpha (unknown origin) expressed in baculovirus infected Sf9 insect cells upto 30 uM measured after 10 hrs by microbeta scintillation counting analysis. The settings on record: dose microM <=30, time 10.0 hrs. Summed up: (§1)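 Scintillation proximity assay. Sf9 lysates with baculovirus-expressed PPARα (0.3 μg), PPARδ (0.5 μg) or PPARγ (1.25 μg), each with RXRα, were bound via biotinylated DR2 oligo (0.126 nM) to streptavidin yttrium silicate beads. Buffer was HEPES pH 7.8 with KCl, MgCl2, DTT, CHAPS, 14% glycerol and salmon sperm DNA. A 3H reference agonist ligand was used, with 11 compound concentrations, for 10 h. Nonspecific binding was defined with 10000 nM unlabeled reference. Ki was derived from IC50.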

Series [2] has as its target Free fatty acid receptor 1 (Rattus norvegicus) (UniProt Q8K3T4). Briefly: Agonist activity at Prolink-tagged rat GPR40 fused with EA-tagged beta-arrestin expressed in human U2OS cells assessed as induction of beta-arrestin recruitment measured after 90 mins by beta-galactosidase based PathHunter assay relative to control. Particulars: filed as agonist. In kind it is cell-based. In outline:
(§2)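 PathHunter β-gal complementation. Cells were incubated overnight at 5000/well in medium with 1% heat-inactivated FBS. Compound was added as a 20-point 2-fold series from a top final of 100 μM (1% DMSO) for 90 min at 37 °C, followed by detection reagents and chemiluminescence read after 1 h at rt.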
A general note: Activated receptors often draw arrestin, which recruitment assays turn into a signal.

Series [3] deals with T2, Peroxisome proliferator-activated receptor delta (Homo sapiens) (UniProt Q03181).
T2 sequence (whole entry): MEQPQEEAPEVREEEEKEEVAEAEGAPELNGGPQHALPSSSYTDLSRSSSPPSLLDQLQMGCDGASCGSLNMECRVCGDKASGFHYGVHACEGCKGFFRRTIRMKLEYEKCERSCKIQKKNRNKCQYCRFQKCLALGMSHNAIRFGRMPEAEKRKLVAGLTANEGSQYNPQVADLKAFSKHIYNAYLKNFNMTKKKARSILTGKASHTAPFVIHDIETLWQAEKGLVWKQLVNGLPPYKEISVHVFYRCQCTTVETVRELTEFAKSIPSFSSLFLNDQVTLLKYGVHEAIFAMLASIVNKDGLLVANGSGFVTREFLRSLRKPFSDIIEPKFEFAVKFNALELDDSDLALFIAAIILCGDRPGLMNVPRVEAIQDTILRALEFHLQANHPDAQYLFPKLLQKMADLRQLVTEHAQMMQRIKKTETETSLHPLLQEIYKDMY
Briefly: Displacement of [3H]-[…] from PPARdelta (unknown origin) expressed in baculovirus infected Sf9 insect cells upto 30 uM measured after 10 hrs by microbeta scintillation counting analysis. Particulars: dose microM <=30, time 10.0 hrs. In outline: as §1
For orientation: Displacement assays read how much labelled ligand stays bound in the presence of the test substance.

Series [4] deals with Free fatty acid receptor 1 (Mus musculus, UniProt Q76JU9). Briefly: Agonist activity at Prolink-tagged mouse GPR40 fused with EA-tagged beta-arrestin expressed in human U2OS cells assessed as induction of beta-arrestin recruitment measured after 90 mins by beta-galactosidase based PathHunter assay. In kind it is cell-based. Summed up:
as §2

The test system of series [5] is Mus musculus. Briefly: Hypoglycemic activity in Balb/c mouse assessed as effective dose causing reduction in blood glucose level administered orally 60 mins prior to glucose challenge measured for 60 mins by IPGTT. The settings on record: po, 1 h. The format is functional.
Series [6] concerns the target T3, Free fatty acid receptor 1 (Homo sapiens, UniProt O14842). Briefly: Agonist activity at human recombinant full length GPR40 overexpressed in human HEK293 cells assessed as increase in intracellular calcium level measured over 3 mins by calcium 4 dye based FLIPR assay. The format is functional, cell-based. In outline: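 HEK293 cells overexpressing hGPR40 (25K/well) were cultured overnight in DMEM/F12 with 0.2% FBS and geneticin. Compound was tested at 40 μM–0.1 nM final (20-point, 1% DMSO), and FLIPR fluorescence was read over 3 min.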

Series [7] deals with T3, Free fatty acid receptor 1. Briefly: Agonist activity at human recombinant full length GPR40 overexpressed in human HEK293 cells assessed as increase in inositol phosphate accumulation in presence of terbium cryptate-labeled anti IP1/d2-labelled IP1 measured after 120 mins by HTRF assay relative to AMG837. In kind it is functional, cell-based. Particulars: filed as agonist. Summed up:
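HEK293 hGPR40 cells (20K/well) were cultured overnight, washed, and held in IP1 stimulation buffer. IP-1 was measured by competitive HTRF immunoassay with terbium cryptate anti-IP1 mAb and d2-labelled IP1.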

Series [8] relates to Rattus norvegicus. Kind of series: Hypoglycemic activity in Zucker fatty diabetes mellitus rat model assessed as reduction in blood glucose level administered orally for 21 days and measured at 10 to 60 mins post glucose challenge on day 1 by OGTT. In kind it is functional, organism-based. Particulars: dose 0.03-1 mg/kg, time 21.0 day.
Series [9] has as its system Mus musculus. Kind of series: Agonist activity at GPR40 in Balb/c mouse assessed as increase in GLP-1 levels in blood at 30 mg/kg, po measured at 15 to 180 mins by ELISA. In kind it is functional, organism-based. Particulars: filed as agonist, time lower […], time upper 180.0 min. On the technique in general: In an ELISA, binding on a coated surface is turned into a signal by an enzyme label.

The target in series [10] is T4, Peroxisome proliferator-activated receptor delta (Homo sapiens, UniProt Q03181).
T4 sequence (Q03181 whole entry): T2 sequence (whole entry)
Kind of series: Agonist activity at human Gal4-fused PPARdelta LBD expressed in African green monkey CV1 cells cotransfected with pRL-SV40 plasmid measured after 24 hrs by luciferase reporter gene assay. The format is cell-based, CV-1. Summed up: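 CV1 African green monkey kidney cells were cotransfected, in DMEM with 5% charcoal-stripped FBS, with two plasmids: an SV40-driven Gal4 DBD–PPARα or PPARδ LBD hybrid, and a 5×Gal4-element firefly luciferase reporter. Cells were replated at 15000/well for 4 h, then exposed to 0.17 nM–10 μM in half-log steps for 24 h. Luciferase was read, normalized to maximum from 10 μM reference agonist, and fit by a 4-parameter model.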

The subject of series [11] is Rattus norvegicus. Briefly: Hypoglycemic activity in Zucker fatty diabetes mellitus rat model assessed as increase in insulin levels in plasma at 0.03 to 1 mg/kg, po administered for 21 days and measured at 10 to 60 mins post glucose challenge on day 21 by OGTT. The format is functional, organism-based. The settings on record: dose 0.03-1 mg/kg, time 21.0 day.
Series [12] relates to Rattus norvegicus. Briefly: Hypoglycemic activity in Zucker fatty diabetes mellitus rat model assessed as reduction in blood glucose level administered orally for 21 days and measured at 10 to 60 mins post glucose challenge on day 21 by OGTT. In kind it is functional, organism-based. Particulars: dose 0.03-1 mg/kg, time 21.0 day.
Series [13] is described as follows: Solubility of the compound in 0.01 N HCl. The format is physicochemical.
Series [14] in a line: Metabolic stability in human liver microsomes assessed as compound hydrolysis incubated for 30 mins by LC-MS/MS analysis. The format is ADME, Microsome. The settings on record: read-out: Drug degradation. Summed up: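 Incubated 30 min with mouse or human liver microsomes. Stability reported as % metabolized.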

T3 sequence (O14842 whole entry): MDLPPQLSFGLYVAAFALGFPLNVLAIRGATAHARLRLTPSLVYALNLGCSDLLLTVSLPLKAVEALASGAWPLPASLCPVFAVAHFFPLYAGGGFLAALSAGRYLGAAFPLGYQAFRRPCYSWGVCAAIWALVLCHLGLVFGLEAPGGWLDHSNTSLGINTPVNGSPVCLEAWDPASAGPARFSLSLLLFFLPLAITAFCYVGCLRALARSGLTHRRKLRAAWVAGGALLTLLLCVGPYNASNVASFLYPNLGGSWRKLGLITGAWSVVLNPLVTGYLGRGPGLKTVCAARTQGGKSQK
Free fatty acid receptor 1 (Mus musculus, UniProt Q76JU9), sequence (Q76JU9 whole entry, the tested form may be a part): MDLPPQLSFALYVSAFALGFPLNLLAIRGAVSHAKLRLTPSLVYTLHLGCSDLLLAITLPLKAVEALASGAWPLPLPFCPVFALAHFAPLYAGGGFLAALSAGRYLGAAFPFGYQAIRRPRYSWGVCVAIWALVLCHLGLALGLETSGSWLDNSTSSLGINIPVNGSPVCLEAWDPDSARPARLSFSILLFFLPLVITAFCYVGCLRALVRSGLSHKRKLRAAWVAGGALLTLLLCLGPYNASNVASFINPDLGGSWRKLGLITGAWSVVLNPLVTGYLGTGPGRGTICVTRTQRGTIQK
Free fatty acid receptor 1 (Rattus norvegicus), sequence (Q8K3T4 whole entry, the tested form may be a part): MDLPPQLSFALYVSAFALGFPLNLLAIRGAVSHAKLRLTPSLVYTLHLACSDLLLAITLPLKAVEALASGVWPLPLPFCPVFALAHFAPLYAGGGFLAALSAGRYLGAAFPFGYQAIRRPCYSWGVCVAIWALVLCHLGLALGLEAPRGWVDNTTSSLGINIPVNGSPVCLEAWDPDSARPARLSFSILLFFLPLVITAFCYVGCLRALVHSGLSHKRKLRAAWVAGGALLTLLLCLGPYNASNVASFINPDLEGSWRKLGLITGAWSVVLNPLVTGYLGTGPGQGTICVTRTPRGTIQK

Take `O=C(O)CCc1ccc(OCc2ccc(CN3CCC4(C=Cc5ccccc54)CC3)cc2)cc1F`: the outcome in series [1] and in series [3] was inactive. In addition, the maximum response (Emax) in series [2] is 114%; in series [7], 282%. The 50% effective concentration (EC50) in series [4] was 32 nM; in series [6], 180 nM. Besides, the ED90 with Mus musculus [5] was more than 100 mg/kg.
On to `CC#C[C@@H](CC(=O)O)c1ccc(OCc2ccc(CN3CCC4(CCc5ccccc54)CC3)cc2)cc1`, for which the outcome in series [1] and in series [3] was inactive. The Emax in series [2] worked out at 135%; in series [7], 249%. The EC50 is 0.88 nM in series [4] and 19 nM in series [6]. Besides, the ED90 with Mus musculus [5] was 22 mg/kg.
Regarding `CC#C[C@@H](CC(=O)O)c1ccc(OCc2ccc(CN3CCC4(CC3)CN(C)c3ccccc34)cc2)cc1`, the result in [1] and in series [3] was inactive. The Emax stood at 126% in series [2] and 268% in [7]. Moreover, the EC50 is 3.3 nM in [4] and 55 nM in series [6]. In the series on Mus musculus [5], the ED90 worked out at 11.7 mg/kg.
In the case of `O=C(O)C[C@@H](c1ccc(OCc2ccc3nc(-c4ccccc4)nn3c2)cc1)c1ccon1`, the result in [1] and in series [3] was inactive. Also, the Emax in series [2] was found to be 61%; in series [7], 124%. Moreover, the EC50 in series [4] came out at 3800 nM; in [6], 14 nM. Further, in the series on Mus musculus [5], the ED90 was more than 100 mg/kg.
Regarding `CC#C[C@@H](CC(=O)O)c1ccc(OCc2ccc(CN3CCCc4cccc(OC)c43)s2)cc1`, the Activity entry with Rattus norvegicus [8] and with Rattus norvegicus [12] was “Dose-dependent effect” throughout. The result with Mus musculus [9] and in the series on Rattus norvegicus [11] was Active. For the same compound, the Emax in [2] was 121%. Besides, the values for the EC50 in [10] and in series [4] were more than 10000 nM and 1 nM, respectively. Also, the ED90 with Mus musculus [5] is 5 mg/kg. Further, the concentration in solution in series [13] (solubility) was 46 µg/mL (≈ 96.7 µM). Further, the metabolised at 0.5 h in series [14] was determined as 24%.
Regarding `CC#C[C@@H](CC(=O)O)c1ccc(OCc2ccc(CN3CCC4(CCc5ccccc54)CC3)s2)cc1`, the result in series [1] and in series [3] was inactive. Moreover, the Activity entry in the series with Rattus norvegicus [8] and in the series on Rattus norvegicus [12] was “Dose-dependent effect” in each case. In addition, the outcome in the series on Mus musculus [9] and with Rattus norvegicus [11] was Active. In addition, the figures for the Emax in series [2] and in series [7] were 108% and 132%, respectively. Also, the EC50 in [10] is more than 10000 nM; in series [4], 1.2 nM; in series [6], 8 nM. Besides, the ED90 in the series with Mus musculus [5] was 5.6 mg/kg. This compound registered a solubility in series [13] of 55 µg/mL (≈ 110 µM). In series [14], the metabolised at 0.5 h is 44%.
Turning to `CC#C[C@@H](CC(=O)O)c1ccc(OCc2ccc(CN3CCC4(C=Cc5ccccc54)CC3)s2)cc1`, the outcome in series [1] and in series [3] was inactive. Further, the values for the Emax in series [2] and in [7] were 113% and 145%, respectively. In addition, the results for the EC50 in series [4] and in [6] were 0.46 nM and 12 nM, respectively. For the same compound, in the series with Mus musculus [5], the ED90 stood at 3.67 mg/kg.
For `CC#C[C@@H](CC(=O)O)c1ccc(OCc2ccc(CN3CCC4(C=Cc5ccccc54)CC3)cc2)cc1` [LY2881835], the result in series [1] and in series [3] was inactive. Moreover, the Activity entry in the series with Rattus norvegicus [8] and with Rattus norvegicus [12] was “Dose-dependent effect” throughout. The outcome in the series with Mus musculus [9] and with Rattus norvegicus [11] was Active. For the same compound, the Emax came to 124% in [2] and 162% in series [7]. In addition, the EC50 in series [10] is more than 10000 nM; in series [4] (u2os), 0.85 nM. The ED90 with Mus musculus [5] was found to be 0.58 mg/kg. The compound also yielded a solubility in series [13] of 13 µg/mL (≈ 26.4 µM). In addition, the metabolised at 0.5 h in series [14] turned out to be 38%.

For orientation: Emax means the greatest response seen or fitted, relative to the assay's reference. A word on the EC50: it is the concentration giving half of the maximal effect. By solubility is commonly meant how much of the substance goes into solution per volume.
